The source made the active and inactive calls. The rule behind the calls is not given here.
What was measured:
Type in all cases: functional, cell-based
MCF7 [1] = test: Induction of apoptosis in human MCF7 cells assessed as chromatin condensation after 24 hrs by AO/EB-dual staining based fluorescent microscopic analysis
Method in brief: (§1)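 Treated cells were collected, washed in PBS (pH 7.2), and stained with an AO/EtBr mixture (1:1; […] each in water) for 2 min. They were then washed twice with PBS and viewed by fluorescence microscopy at 400× with a 480 nm excitation filter. Green marks intact membranes; orange/red marks damaged membranes and condensed nuclei. Untreated cells served as control.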

MCF7 [2] = test: Induction of apoptosis in human MCF7 cells assessed as nuclear fragmentation after 24 hrs by DAPI-staining based fluorescence microscopic analysis
Method in brief: (§2)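 Cells were grown on glass coverslips, treated for 24 h, fixed, and permeabilised with 0.2% Triton X-100 for 10 min at room temperature. They were then stained with DAPI for 3 min and examined by fluorescence microscopy for condensed chromatin and nuclear fragmentation. Untreated cells served as control.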

A549 [3] = test: Induction of morphological changes in human A549 cells assessed as formation of floating cells after 24 hrs by phase contrast microscopy
A549 [4] = test: Induction of morphological changes in human A549 cells assessed as cell shrinkage after 24 hrs by phase contrast microscopy
MCF7 [5] = test: Cytotoxicity against human MCF7 cells assessed as reduction in cell viability after 48 hrs by MTT assay; details: for IC50: MCF7, 48 h
Method in brief: (§3)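 Cells kept in DMEM with 10% FBS, glutamine, HEPES and antibiotics at 37°C, 5% CO2. Seeded at 1×10⁴ cells/well and grown 48 h to 75% confluence, then exposed to serially diluted compounds for 48 h. MTT added for 4 h at 37 °C, formazan dissolved in DMSO, OD read at 620 nm. Viability is given as % of control OD, and IC50 is read from the viability-versus-concentration plot. Three independent experiments in triplicate.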

MCF7 [6] = test: Induction of morphological changes in human MCF7 cells assessed as cell shrinkage after 24 hrs by phase contrast microscopy
MCF7 [7] = test: Induction of morphological changes in human MCF7 cells assessed as formation of floating cells after 24 hrs by phase contrast microscopy
A549 [8] = test: Cytotoxicity against human A549 cells assessed as reduction in cell viability after 48 hrs by MTT assay; details: for IC50: A549, 48 h; method in brief: as §3
A549 [9] = test: Induction of apoptosis in human A549 cells assessed as nuclear fragmentation after 24 hrs by DAPI-staining based fluorescence microscopic analysis; method in brief: as §2
MCF7 [10] = test: Induction of morphological changes in human MCF7 cells assessed as membrane blebbing after 24 hrs by phase contrast microscopy
A549 [11] = test: Induction of apoptosis in human A549 cells assessed as chromatin condensation after 24 hrs by AO/EB-dual staining based fluorescent microscopic analysis; method in brief: as §1
A549 [12] = test: Induction of morphological changes in human A549 cells assessed as membrane blebbing after 24 hrs by phase contrast microscopy

Row | Compound | Activity (MCF7 [1]) | Activity (MCF7 [2]) | Activity (A549 [3]) | Activity (A549 [4]) | Activity (MCF7 [5]) | IC50 (MCF7 [5]) | Activity (MCF7 [6]) | Activity (MCF7 [7]) | Activity (A549 [8]) | IC50 (A549 [8]) | Activity (A549 [9]) | Activity (MCF7 [10]) | Activity (A549 [11]) | Activity (A549 [12])
1 | COc1ccc(-c2onc3c2CCc2c-3[nH]c3ccc(C)cc23)cc1Br | inactive | Active | Dose-dependent effect | Dose-dependent effect | Dose-dependent effect | 21 µM | Dose-dependent effect | Dose-dependent effect | Dose-dependent effect | 28 µM | Active | Dose-dependent effect | Active | Dose-dependent effect
2 | COc1ccc(-c2nc(N)nc3c2ccc2c4cccc(C)c4[nH]c23)cc1Br | – | – | – | – | Dose-dependent effect | 28 µM | – | – | Dose-dependent effect | 31 µM | – | – | – | –
3 | CCOc1nc2c(c(-c3ccc(OC)c(Br)c3)c1C#N)CCc1c-2[nH]c2c(C)cccc12 | – | – | – | – | Dose-dependent effect | 36 µM | – | – | Dose-dependent effect | 39 µM | – | – | – | –
4 | COc1ccc(-c2nc(N)nc3c2ccc2c4cc(Cl)ccc4[nH]c23)cc1Br | Active | – | Dose-dependent effect | Dose-dependent effect | Dose-dependent effect | 20 µM | Dose-dependent effect | Dose-dependent effect | Dose-dependent effect | 25 µM | inactive | Dose-dependent effect | Active | Dose-dependent effect
5 | COc1ccc(-c2onc3c2CCc2c-3[nH]c3c(C)cccc23)cc1Br | – | – | – | – | Dose-dependent effect | 32 µM | – | – | Dose-dependent effect | 35 µM | – | – | – | –
6 | COc1ccc(-c2onc3c2CCc2c-3[nH]c3ccccc23)cc1Br | – | – | – | – | Dose-dependent effect | 31 µM | – | – | Dose-dependent effect | 33 µM | – | – | – | –
7 | CCOc1nc2c(c(-c3ccc(OC)c(Br)c3)c1C#N)CCc1c-2[nH]c2ccc(C)cc12 | inactive | Active | Dose-dependent effect | Dose-dependent effect | Dose-dependent effect | 25 µM | Dose-dependent effect | Dose-dependent effect | Dose-dependent effect | 29 µM | – | Dose-dependent effect | Active | Dose-dependent effect
8 | CCOc1nc2c(c(-c3ccc(OC)c(Br)c3)c1C#N)CCc1c-2[nH]c2ccc(Cl)cc12 | Active | – | Dose-dependent effect | Dose-dependent effect | Dose-dependent effect | 25 µM | Dose-dependent effect | Dose-dependent effect | Dose-dependent effect | 32 µM | inactive | Dose-dependent effect | – | Dose-dependent effect
9 | COc1ccc(-c2nc(N)nc3c2ccc2c4ccccc4[nH]c23)cc1Br | – | – | – | – | Dose-dependent effect | 26 µM | – | – | Dose-dependent effect | 29 µM | – | – | – | –
10 | COc1ccc(-c2nc(N)nc3c2ccc2c4cc(C)ccc4[nH]c23)cc1Br | inactive | Active | Dose-dependent effect | Dose-dependent effect | Dose-dependent effect | 22 µM | Dose-dependent effect | Dose-dependent effect | Dose-dependent effect | 24 µM | Active | Dose-dependent effect | – | Dose-dependent effect
11 | CCOc1nc2c(c(-c3ccc(OC)c(Br)c3)c1C#N)CCc1c-2[nH]c2ccccc12 | – | – | – | – | Dose-dependent effect | 35 µM | – | – | Dose-dependent effect | 37 µM | – | – | – | –

Reference: ChEMBL document CHEMBL4004855, “Synthesis of hetero annulated isoxazolo-, pyrido- and pyrimido carbazoles: Screened for in vitro antitumor activity and structure activity relationships, a novel 2-amino-4-(3'-bromo-4'-methoxyphenyl)-8-chloro-11H-pyrimido[4,5-a]carbazole as an antitumor agent” (Eur J Med Chem, 2017)
